# Screens as filed in PubChem.
# RTF Ca sens act: increases calcium sensitivity of human cardiac regulated thin filaments; IANBD-labeled TnC RTF fluorescence at EC20 calcium; 0% EC20 calcium, 100% full calcium; activation, % at 7.2 µM; 340,000 tested, 0.24% active; AID 493008;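 active = activation above the mean over all tested compounds plus 3 SD, cut at about 30% in these data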;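 note: rise in fluorescence read as greater calcium sensitivity of cardiac thin filaments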
# UCH37 inh: human UCH37 deubiquitinating enzyme inhibition | AID 588478 | purified proteasome/UCH37, Ub-AMC cleavage fluorescence | inhibition, % (no concentration beside the values) | 330,000 tested, 0.33% active;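 active = mean inhibition over replicate wells above about 20%, limit read from the data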
# Target sequence (Q9Y5K5 whole entry, looked up): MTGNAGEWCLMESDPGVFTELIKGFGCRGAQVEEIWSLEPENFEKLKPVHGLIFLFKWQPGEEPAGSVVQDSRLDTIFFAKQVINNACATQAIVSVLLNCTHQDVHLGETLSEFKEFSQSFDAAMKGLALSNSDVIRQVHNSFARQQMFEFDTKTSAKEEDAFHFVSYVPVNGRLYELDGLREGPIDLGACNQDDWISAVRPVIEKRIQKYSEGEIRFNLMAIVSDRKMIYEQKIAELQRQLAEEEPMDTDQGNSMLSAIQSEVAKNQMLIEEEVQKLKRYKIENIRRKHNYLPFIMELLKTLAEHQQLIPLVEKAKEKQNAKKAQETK
#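 Test system – human UCH37 enzyme supplied as purified proteasome complex · Incubation – 30 min preincubation with enzyme, 25 min cleavage at room temperature · Detection – AMC fluorescence from Ub-AMC cleavage, excitation 355 nm, emission 460 nm · Benchmarks – no-proteasome wells (full inhibition) and compound-free wells (no inhibition)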
# Mot1-301 SUMO: blocks SUMOylation pathway, rescuing yeast Mot1-301 growth. S. cerevisiae Mot1-301 growth rescue, ATP luminescence, 38.5C; percent above DMSO median, 100 means doubled. 320,000 tested, 1% active. growth rescue, % at 18.8 µM. AID 2716;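 active = every valid replicate shows activation above 250% relative to neutral control wells; inactive = the rest, any valid replicate at or below 250%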
# Efflux pump inh: blocks antifungal efflux pumps in multiplex yeast assay; S. cerevisiae Candida pump triplex, Nile Red efflux; inhibition, % at 10 µM; 330,000 tested, 0.44% active;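 active = plate passing quality check with inhibition over a set limit, or well fluorescence over plate mean plus 4 SD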;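 note: Nile Red retained in pooled yeast measured as flow cytometry median fluorescence; higher means more Nile Red kept so more efflux inhibition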
# ARNT-TACC3 inh: disrupts binding between human ARNT and TACC3 | 390,000 tested, 0.66% active | Q9Y6A5 | AlphaScreen His-ARNT PAS-B/GST-TACC3 binding, luminescence; TACC3 fragment carries E629A point mutation | inhibition, % at 9.99 µM | AID 623870;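 active = mean inhibition of replicates at least 50% and at least half of replicates each reaching 50%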
# RTF Ca sens inh: cardiac RTF calcium desensitization; IANBD-labeled cardiac RTF, Ca2+ fluorescence; inhibition, % at 7.15 µM; AID 493244; 340,000 tested, 0.12% active;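 active = inhibition above the mean inhibition of all tested compounds plus 3 SD, cut at about 17% in these data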;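 note: assay run at fixed EC70 calcium of 1.6 mM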
# UCH37 reconfirm: UCH37 Ub-AMC cleavage inhibition, confirmed. shares compounds with UCH37 inh. Proteasome-bound UCH37, Ub-AMC cleavage fluorescence. inhibition, % at 20 µM. 480 tested, 27% active;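 active = average inhibition over replicates above about 50%, so the earlier screening hit is confirmed, limit read from the data; inactive = the rest, counted as false positives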;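 note: based on cleavage rate fitted by regression over a 30 min kinetic read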
# Hits are given with their value; n = inactive; x = no result given. Rows were chosen to be rich in hits. Some 2.1% of all compounds tested hit in one or more screens of this group.
SMILES,RTF Ca sens act,UCH37 inh,Mot1-301 SUMO,Efflux pump inh,ARNT-TACC3 inh,RTF Ca sens inh,UCH37 reconfirm
O=C1C=C(Nc2ccccc2O)c2ccccc2C1=O,n,81,n,n,n,n,85
O=C(O)CN1C(=O)/C(=C\c2cc(Br)ccc2OCc2ccc(F)cc2)SC1=S,n,27,n,n,n,n,69
CC[C@]1(c2cccc(C)c2)C(=O)N(C(=O)OC)N1C(=O)OC,n,35,n,n,n,n,n
CC1=NN(c2ccccc2)C(=O)/C1=C/C=C/C=C/N(C)C,n,32,n,n,n,n,n
O=C1c2ccccc2-c2nc3ccccc3nc21,n,45,n,n,n,n,n
CCN1/C(=C/C=C/C=C/C=C/c2sc3ccccc3[n+]2CC)Sc2ccccc21,n,54,n,n,n,n,69
CCOc1ccccc1NC(=O)CSc1c(C)n[nH]c1C,n,36,n,n,n,n,n
C=CCN1C(=O)/C(=C/c2ccc(O)cc2)SC1=Nc1nccs1,x,n,x,x,x,x,x
O=C(COC(=O)c1ccc([N+](=O)[O-])s1)Nc1ccccc1,n,60,n,n,n,n,n
COc1ccccc1C=NNC(=O)COCC(=O)NN=Cc1ccccc1OC,x,n,x,x,x,x,x
O=C(c1ccc(-c2ccccc2)cc1)C1CCCN(C(=O)c2ccncc2)C1 (centres undefined),n,n,n,n,n,n,x
O=C(c1cccs1)N1CCN(S(=O)(=O)N2CCOCC2)CC1,n,36,n,n,n,n,n
CCOC(=O)/C(C#N)=C\C=C1C=CN(C)C=C1,59,x,n,n,n,n,n
O=c1[nH]c2cc3ccccc3cc2nc1C(F)(F)F,n,n,n,n,n,n,x
Cc1ccc(NC(=O)c2c([N+](=O)[O-])c(C(C)(C)C)nn2C)cc1,n,n,n,n,n,n,x
CCOc1ccc2ccc(OCC)c(C=Nn3cnnc3)c2c1,x,n,x,x,x,x,x
Cc1[nH][nH]c(=O)c1C(c1c(C)[nH][nH]c1=O)c1cn(Cc2ccc(Cl)c(Cl)c2)c2ccccc12,n,47,n,n,x,n,n
O=C1C=C(NCc2ccccc2)c2ccccc2C1=O,n,53,x,x,n,n,n
O=c1oc2ccc3ccccc3c2cc1-c1nnc(-c2ccccc2)o1,n,n,n,n,n,n,x
N#CCC(=O)NN=Cc1cc([N+](=O)[O-])ccc1N1CCCC1,x,n,x,x,x,x,x
COc1ccc([C@H]2CC(=O)C=C(c3ccc(-c4ccccc4)c(F)c3)C2)cc1OC,n,41,n,n,n,n,n
CCOC(=O)c1c2c(n(C)c1C)C(=O)C(=O)c1ccc(Br)cc1-2,n,56,n,n,n,n,70
CS(=O)(=O)N1CCCC(C(=O)Nc2ccc(Br)cc2F)C1 (centres undefined),n,n,n,n,n,n,x
CCOc1c(O)ccc(/C=C2\SC(=S)NC2=O)c1[N+](=O)[O-],n,59,n,n,n,n,63
O=C(NN=Cc1ccc([N+](=O)[O-])cc1)c1c[nH]c2ccccc12,x,n,x,x,x,x,x
SMILES,RTF Ca sens act,UCH37 inh,Mot1-301 SUMO,Efflux pump inh,ARNT-TACC3 inh,RTF Ca sens inh,UCH37 reconfirm
C=CCn1c(N)c(C(=O)OCC)sc1=S,n,n,n,n,n,n,x
CCOc1ccc(Br)cc1C(C)=NNC1=NCCN1,x,n,x,x,x,x,x
COc1cc(OC)c2c(-c3cccc(-c4ccc(OC)c(F)c4)c3)cc(=O)oc2c1,n,n,x,n,n,n,x
O=C(COC(=O)c1ccc([N+](=O)[O-])s1)Nc1cccc(S(=O)(=O)NC2=NCCCCC2)c1,n,62,n,n,n,n,n
O=C(NCCCN1CCCCCC1)c1ccc(CS(=O)(=O)Cc2ccccc2F)o1,n,n,x,x,n,n,x
CN1CCS/C1=C\C=C1/SC(=S)N(CC(=O)O)C1=O,268,39,x,x,n,n,n
Cc1cc2cc(C)c3nnc(SCC(=O)NCc4ccc5c(c4)OCO5)n3c2cc1C,n,n,n,n,n,n,x
Cc1ccc(S(=O)(=O)NNC(=O)C(O)(c2ccccc2)c2ccccc2)cc1,n,n,n,n,n,n,x
Cc1ccc(C(=O)NC2(O)C(=O)c3ccccc3C2=O)cc1C,n,78,n,n,n,n,61
O=C1C2C3CCCC3=C3CCCC3C2C(=O)N1c1ccc(F)cc1 (centres undefined),n,32,n,n,n,n,53
CC(Cc1ccccc1)=NNC(=O)CNC(=O)c1cccc(Cl)c1,x,n,x,x,x,x,x
Cc1ccc(C=NNC(=O)c2nnn(-c3nonc3N)c2CN(C)C)s1,x,n,x,x,x,x,x
COc1ccc2c(c1)cc(C(=O)N[C@H](C(=O)N1CCC(C(=O)O)CC1)C(C)C)n2C,n,n,n,n,n,n,x
COc1cc2[nH]c(=S)nc(NCc3ccc(Cl)cc3)c2cc1OC,n,n,n,n,n,n,x
CC1(C)CC(=NNc2ccc([N+](=O)[O-])cc2[N+](=O)[O-])C(C)(C)O1,x,n,x,x,x,x,x
Cc1cccc(C)c1NC(=O)COC(=O)c1ccc([N+](=O)[O-])o1,n,29,n,n,n,n,n
CC(=O)NC1=C(Nc2ccc(N(C)C)cc2)C(=O)c2ccccc2C1=O,n,x,n,n,n,n,x
O=C1CCCC2=C1C(c1ccc3c(c1)OCO3)c1c([nH]n(-c3ccccc3)c1=O)N2 (centres undefined),n,32,n,n,n,n,n
O=C(NCc1cccs1)Nc1cc(Cl)ccc1Cl,n,n,n,n,n,n,x
